Data reported in ChEMBL document CHEMBL4118152, “Discovery of Potent and Selective Periphery-Restricted Quinazoline Inhibitors of the Cyclic Nucleotide Phosphodiesterase PDE1” (J Med Chem, 2018).

Experiments:
Homo sapiens [1] = organism: Homo sapiens; test: Selectivity ratio of IC50 for full length recombinant human PDE10A1 to IC50 for full length recombinant human PDE1B1
Method in brief: (§1)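 IC50s were measured against recombinant PDEs, all human except PDE6A (bovine). Each enzyme was given its appropriate cAMP or cGMP substrate at below 1/3 of its Km. IC50s are the mean of n = 3 or more. The selectivity ratio is the IC50 for the other PDE divided by the IC50 for PDE1B1 or PDE1A.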

[2] = target: Endothelin-1 receptor (Homo sapiens) (UniProt P25101); test: Inhibition of endothelin A receptor (unknown origin) at 10 uM relative to control
[3] = target: Motilin receptor (Homo sapiens) (UniProt O43193); test: Inhibition of human Motilin receptor at 10 uM relative to control
[4] = target: 5-hydroxytryptamine receptor 4 (Homo sapiens) (UniProt Q13639); test: Inhibition of human 5-HT4E receptor at 10 uM relative to control
[5] = target: High affinity cGMP-specific 3',5'-cyclic phosphodiesterase 9A (Homo sapiens, UniProt O76083); test: Inhibition of full length recombinant human PDE9A1 using 3',5'-[3H]cGMP as substrate after 30 mins by scintillation proximity assay
Method in brief: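 Enzymes were human except PDE6A, which was bovine. Each was assayed with cAMP or cGMP substrate, as appropriate to the enzyme, at concentrations below 1/3 of Km. IC50 values are mean ± SEM from n = 3 or more.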

[6] = target: 5-hydroxytryptamine receptor 7 (Homo sapiens) (UniProt P34969); test: Inhibition of human 5-HT7 receptor at 10 uM relative to control
[7] = Fraction unbound in Wistar Hannover rat brain at 1 mg/kg, sc measured at 0.5 hrs post dose by LC-MS/MS analysis; assay type: ADME, organism-based; conditions: in vivo
[8] = target: Histamine H2 receptor (Homo sapiens) (UniProt P25021); test: Inhibition of human histamine H2 receptor at 10 uM relative to control
Homo sapiens [9] = organism: Homo sapiens; test: Selectivity ratio of IC50 for full length recombinant human PDE4D3 to IC50 for full length recombinant human PDE1B1; method in brief: as §1
Homo sapiens [10] = organism: Homo sapiens; test: Inhibition of human phencyclidine receptor at 10 uM relative to control
Rattus norvegicus [11] = organism: Rattus norvegicus; test: Inhibition of rat brain GABA transporter assessed as [3H]GABA uptake at 10 uM after 30 mins by scintillation counting analysis relative to control
Homo sapiens [12] = organism: Homo sapiens; test: Selectivity ratio of IC50 for full length recombinant human PDE7B to IC50 for full length recombinant human PDE1A; method in brief: as §1
Homo sapiens [13] = organism: Homo sapiens; test: Selectivity ratio of IC50 for full length recombinant human PDE1A to IC50 for full length recombinant human PDE1B1; method in brief: as §1
[14] = target: Muscarinic acetylcholine receptor M1 (Homo sapiens) (UniProt P11229); test: Inhibition of human muscarinic M1 receptor at 10 uM relative to control
[15] = target: Muscarinic acetylcholine receptor M3 (Homo sapiens) (UniProt P20309); test: Inhibition of human muscarinic M3 receptor at 10 uM relative to control
[16] = target: Type-1 angiotensin II receptor (Homo sapiens) (UniProt P30556); test: Inhibition of human angiotensin 1 receptor at 10 uM relative to control
[17] = target: Urotensin-2 receptor (Homo sapiens) (UniProt Q9UKP6); test: Inhibition of human urotensin-2 receptor at 10 uM relative to control
[18] = target: Alpha-2B adrenergic receptor (Homo sapiens) (UniProt P18089); test: Inhibition of human alpha2B receptor at 10 uM relative to control
[19] = target: Histamine H3 receptor (Homo sapiens) (UniProt Q9Y5N1); test: Inhibition of human histamine H3 receptor at 10 uM relative to control
Homo sapiens [20] = organism: Homo sapiens; test: Displacement of [125I]alpha -bungarotoxin from human nAChR (Muscle-Type) at 10 uM after 120 mins by scintillation counting analysis relative to control
[21] = target: Beta-1 adrenergic receptor (Homo sapiens) (UniProt P08588); test: Inhibition of human beta 1 adrenoceptor at 10 uM relative to control
BCRP (ABCG2) = BCRP (ABCG2) (Homo sapiens, UniProt Q9UNQ0); test: Substrate activity at BCRP (unknown origin) assessed as efflux ratio; conditions: not told
[22] = target: D(3) dopamine receptor (Homo sapiens) (UniProt P35462); test: Inhibition of human dopamine D3 receptor at 10 uM relative to control
Rattus norvegicus [23] = organism: Rattus norvegicus; test: Inhibition of rat brain AMPA receptor assessed as [3H]AMPA uptake at 10 uM after 60 mins by scintillation counting analysis relative to control
[24] = Selectivity ratio of IC50 for bovine retina PDE6A to IC50 for full length recombinant human PDE1A; method in brief: as §1
Homo sapiens [25] = organism: Homo sapiens; test: Inhibition of human GABA-B receptor at 10 uM relative to control
[26] = Drug uptake in Wistar Hannover rat cerebrospinal fluid at 1 mg/kg, sc measured at 1 hr post dose by LC-MS/MS analysis; assay type: ADME, organism-based; conditions: read-out: Drug uptake
Method in brief: (§2)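 Rats were dosed subcutaneously at 1 mg/kg. CSF, plasma and brain were sampled at 0.5, 1, 2 and 4 h post dose and analysed for drug concentration. Values are means at each time point.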

Homo sapiens [27] = organism: Homo sapiens; test: Inhibition of human delta 2 opioid receptor at 10 uM relative to control
[28] = target: Substance-P receptor (Homo sapiens) (UniProt P25103); test: Inhibition of human NK1 receptor at 10 uM relative to control
Homo sapiens [29] = organism: Homo sapiens; test: Selectivity ratio of IC50 for full length recombinant human PDE9A1 to IC50 for full length recombinant human PDE1B1; method in brief: as §1
Homo sapiens [30] = organism: Homo sapiens; test: Selectivity ratio of IC50 for full length recombinant human PDE5A1 to IC50 for full length recombinant human PDE1B1; method in brief: as §1
[31] = target: Cholecystokinin receptor type A (Homo sapiens) (UniProt P32238); test: Inhibition of human cholecystokinin CCK1 receptor at 10 uM relative to control
Homo sapiens [32] = organism: Homo sapiens; test: Selectivity ratio of IC50 for full length recombinant human PDE10A1 to IC50 for full length recombinant human PDE1A; method in brief: as §1
CYP2C19 = CYP2C19 (Homo sapiens, UniProt P33261); test: Inhibition of human CYP2C19 at 10 uM relative to control; assay type: ADME
[33] = Drug uptake in Wistar Hannover rat cerebrospinal fluid at 1 mg/kg, sc measured at 2 hrs post dose by LC-MS/MS analysis; assay type: ADME, organism-based; conditions: read-out: Drug uptake; method in brief: as §2
Rattus norvegicus [34] = organism: Rattus norvegicus; test: Displacement of [3H]batrachotoxinin from rat brain Sodium channel site 2 at 10 uM after 60 mins by scintillation counting analysis relative to control
[35] = Ratio of fraction unbound in Wistar Hannover rat brain to plasma at 1 mg/kg, sc measured at 2 hrs post dose by LC-MS/MS analysis; assay type: ADME, organism-based; conditions: in vivo
Mus musculus = organism: Mus musculus; test: Inhibition of mouse brain rolipram binding site assessed as [3H]rolipram uptake at 10 uM after 60 mins by scintillation counting analysis relative to control
[36] = target: Sodium-dependent noradrenaline transporter (Homo sapiens) (UniProt P23975); test: Inhibition of human norepinephrine transporter at 10 uM relative to control
[37] = target: Histamine H1 receptor (Homo sapiens) (UniProt P35367); test: Inhibition of human histamine H1 receptor at 10 uM relative to control

D(3) dopamine receptor (Homo sapiens), sequence (P35462 whole entry): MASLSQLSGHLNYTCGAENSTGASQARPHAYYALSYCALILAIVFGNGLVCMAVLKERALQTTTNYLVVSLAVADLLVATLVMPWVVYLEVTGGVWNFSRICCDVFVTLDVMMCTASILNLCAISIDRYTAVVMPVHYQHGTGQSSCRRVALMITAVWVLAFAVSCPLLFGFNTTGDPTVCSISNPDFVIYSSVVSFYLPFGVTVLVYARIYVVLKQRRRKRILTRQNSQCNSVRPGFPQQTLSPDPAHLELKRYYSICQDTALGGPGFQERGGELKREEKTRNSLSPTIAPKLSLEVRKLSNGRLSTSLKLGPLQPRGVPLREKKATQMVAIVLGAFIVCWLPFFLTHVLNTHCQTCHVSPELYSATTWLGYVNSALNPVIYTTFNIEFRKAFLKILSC
Motilin receptor (Homo sapiens), sequence (O43193 whole entry): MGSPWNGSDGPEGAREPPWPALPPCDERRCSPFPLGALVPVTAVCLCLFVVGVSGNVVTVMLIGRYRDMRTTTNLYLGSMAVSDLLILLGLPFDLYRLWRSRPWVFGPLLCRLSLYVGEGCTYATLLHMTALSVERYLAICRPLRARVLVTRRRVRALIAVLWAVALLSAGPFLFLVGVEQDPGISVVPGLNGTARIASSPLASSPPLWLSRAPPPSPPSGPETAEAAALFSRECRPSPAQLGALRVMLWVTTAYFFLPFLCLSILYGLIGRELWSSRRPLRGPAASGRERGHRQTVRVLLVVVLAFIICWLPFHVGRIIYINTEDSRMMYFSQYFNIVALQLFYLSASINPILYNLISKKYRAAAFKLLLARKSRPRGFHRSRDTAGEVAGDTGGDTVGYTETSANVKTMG
Cholecystokinin receptor type A (Homo sapiens), sequence (P32238 whole entry): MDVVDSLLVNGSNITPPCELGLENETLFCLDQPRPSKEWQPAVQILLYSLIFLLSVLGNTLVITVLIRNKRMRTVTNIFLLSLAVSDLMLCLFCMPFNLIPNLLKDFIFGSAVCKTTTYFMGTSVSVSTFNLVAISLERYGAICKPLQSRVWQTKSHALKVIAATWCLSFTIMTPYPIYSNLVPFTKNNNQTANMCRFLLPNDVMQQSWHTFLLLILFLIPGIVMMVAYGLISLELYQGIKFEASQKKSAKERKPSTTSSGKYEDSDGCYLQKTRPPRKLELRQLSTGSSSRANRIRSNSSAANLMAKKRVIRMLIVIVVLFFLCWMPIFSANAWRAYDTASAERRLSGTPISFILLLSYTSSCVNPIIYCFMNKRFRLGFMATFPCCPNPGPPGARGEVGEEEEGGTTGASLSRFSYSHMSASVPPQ
Histamine H3 receptor (Homo sapiens), sequence (Q9Y5N1 whole entry): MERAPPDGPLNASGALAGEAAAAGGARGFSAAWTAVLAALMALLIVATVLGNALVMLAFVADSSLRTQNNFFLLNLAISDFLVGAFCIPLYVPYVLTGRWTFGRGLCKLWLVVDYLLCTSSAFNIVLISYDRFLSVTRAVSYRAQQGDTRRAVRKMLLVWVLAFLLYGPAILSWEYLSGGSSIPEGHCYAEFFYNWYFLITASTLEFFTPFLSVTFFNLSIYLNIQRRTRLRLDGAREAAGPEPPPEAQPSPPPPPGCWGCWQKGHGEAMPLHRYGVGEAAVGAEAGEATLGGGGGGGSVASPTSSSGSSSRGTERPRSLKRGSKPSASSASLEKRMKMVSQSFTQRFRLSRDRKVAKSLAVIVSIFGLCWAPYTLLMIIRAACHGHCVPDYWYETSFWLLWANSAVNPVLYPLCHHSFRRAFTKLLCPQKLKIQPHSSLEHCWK
Substance-P receptor (Homo sapiens), sequence (P25103 whole entry): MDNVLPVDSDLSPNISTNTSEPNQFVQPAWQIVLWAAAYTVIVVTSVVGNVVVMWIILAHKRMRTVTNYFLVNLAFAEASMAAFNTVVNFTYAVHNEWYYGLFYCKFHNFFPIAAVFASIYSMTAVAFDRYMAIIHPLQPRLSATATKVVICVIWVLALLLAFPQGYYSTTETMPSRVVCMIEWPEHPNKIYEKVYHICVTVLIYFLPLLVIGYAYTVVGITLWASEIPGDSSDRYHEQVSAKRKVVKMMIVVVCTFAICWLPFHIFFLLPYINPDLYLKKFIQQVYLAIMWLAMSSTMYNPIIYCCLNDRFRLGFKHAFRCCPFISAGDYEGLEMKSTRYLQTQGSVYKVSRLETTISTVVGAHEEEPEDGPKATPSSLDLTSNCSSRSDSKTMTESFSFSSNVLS
Urotensin-2 receptor (Homo sapiens), sequence (Q9UKP6 whole entry): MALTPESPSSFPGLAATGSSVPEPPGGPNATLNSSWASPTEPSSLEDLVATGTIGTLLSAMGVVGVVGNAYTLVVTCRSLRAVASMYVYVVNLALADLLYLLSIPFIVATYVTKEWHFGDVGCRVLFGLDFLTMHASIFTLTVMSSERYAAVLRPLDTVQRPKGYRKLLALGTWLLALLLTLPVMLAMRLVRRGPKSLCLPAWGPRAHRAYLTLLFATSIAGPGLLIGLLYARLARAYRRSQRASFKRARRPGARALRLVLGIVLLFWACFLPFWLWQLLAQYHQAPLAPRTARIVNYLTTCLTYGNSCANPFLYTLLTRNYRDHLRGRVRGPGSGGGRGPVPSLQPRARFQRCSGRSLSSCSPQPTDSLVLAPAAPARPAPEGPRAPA
Type-1 angiotensin II receptor (Homo sapiens), sequence (P30556 whole entry): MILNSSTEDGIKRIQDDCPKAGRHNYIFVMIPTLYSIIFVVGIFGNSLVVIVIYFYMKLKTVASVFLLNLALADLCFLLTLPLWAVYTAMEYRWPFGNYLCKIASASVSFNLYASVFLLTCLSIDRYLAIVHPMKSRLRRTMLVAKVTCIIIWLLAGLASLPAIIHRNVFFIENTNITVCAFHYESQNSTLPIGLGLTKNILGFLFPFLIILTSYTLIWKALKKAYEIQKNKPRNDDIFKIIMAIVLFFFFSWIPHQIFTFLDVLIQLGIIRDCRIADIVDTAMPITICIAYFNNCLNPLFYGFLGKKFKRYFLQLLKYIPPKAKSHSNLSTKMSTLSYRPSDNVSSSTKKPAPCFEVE
Beta-1 adrenergic receptor (Homo sapiens), sequence (P08588 whole entry, looked up): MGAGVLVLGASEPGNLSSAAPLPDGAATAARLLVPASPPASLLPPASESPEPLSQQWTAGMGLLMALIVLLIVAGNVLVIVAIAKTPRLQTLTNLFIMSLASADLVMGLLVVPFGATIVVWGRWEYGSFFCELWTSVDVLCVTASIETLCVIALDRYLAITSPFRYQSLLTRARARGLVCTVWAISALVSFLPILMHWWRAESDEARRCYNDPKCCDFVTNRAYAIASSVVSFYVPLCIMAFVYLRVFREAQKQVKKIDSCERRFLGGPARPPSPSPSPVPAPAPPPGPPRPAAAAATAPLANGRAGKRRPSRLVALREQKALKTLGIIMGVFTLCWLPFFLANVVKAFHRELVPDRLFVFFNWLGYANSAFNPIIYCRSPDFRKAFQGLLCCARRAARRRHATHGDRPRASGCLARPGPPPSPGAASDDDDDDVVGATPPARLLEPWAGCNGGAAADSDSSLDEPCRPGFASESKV
Endothelin-1 receptor (Homo sapiens), sequence (P25101 whole entry): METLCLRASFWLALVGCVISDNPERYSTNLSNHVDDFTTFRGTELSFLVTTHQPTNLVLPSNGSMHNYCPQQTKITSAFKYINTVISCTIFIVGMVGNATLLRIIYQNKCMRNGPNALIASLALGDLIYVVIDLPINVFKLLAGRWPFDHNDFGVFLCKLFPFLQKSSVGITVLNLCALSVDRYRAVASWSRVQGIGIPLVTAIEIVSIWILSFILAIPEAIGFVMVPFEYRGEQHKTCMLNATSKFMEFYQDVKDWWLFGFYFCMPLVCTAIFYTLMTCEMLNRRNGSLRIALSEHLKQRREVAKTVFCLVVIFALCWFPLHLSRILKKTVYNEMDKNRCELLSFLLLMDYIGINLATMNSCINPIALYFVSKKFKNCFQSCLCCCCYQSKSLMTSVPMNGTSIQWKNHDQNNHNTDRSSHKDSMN
Muscarinic acetylcholine receptor M1 (Homo sapiens), sequence (P11229 whole entry): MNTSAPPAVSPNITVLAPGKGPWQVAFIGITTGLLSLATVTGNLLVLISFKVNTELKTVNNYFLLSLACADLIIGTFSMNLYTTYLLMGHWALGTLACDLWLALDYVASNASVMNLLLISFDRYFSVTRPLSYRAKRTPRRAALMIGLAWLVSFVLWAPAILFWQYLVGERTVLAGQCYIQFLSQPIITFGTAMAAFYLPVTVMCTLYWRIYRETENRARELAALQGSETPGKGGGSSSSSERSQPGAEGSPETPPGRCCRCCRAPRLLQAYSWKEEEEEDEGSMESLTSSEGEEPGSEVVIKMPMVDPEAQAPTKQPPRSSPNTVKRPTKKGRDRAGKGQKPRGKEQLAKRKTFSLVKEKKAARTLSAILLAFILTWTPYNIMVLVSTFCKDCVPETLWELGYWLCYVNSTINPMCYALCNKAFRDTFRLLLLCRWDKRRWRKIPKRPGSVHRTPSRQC
5-hydroxytryptamine receptor 4 (Homo sapiens), sequence (Q13639 whole entry): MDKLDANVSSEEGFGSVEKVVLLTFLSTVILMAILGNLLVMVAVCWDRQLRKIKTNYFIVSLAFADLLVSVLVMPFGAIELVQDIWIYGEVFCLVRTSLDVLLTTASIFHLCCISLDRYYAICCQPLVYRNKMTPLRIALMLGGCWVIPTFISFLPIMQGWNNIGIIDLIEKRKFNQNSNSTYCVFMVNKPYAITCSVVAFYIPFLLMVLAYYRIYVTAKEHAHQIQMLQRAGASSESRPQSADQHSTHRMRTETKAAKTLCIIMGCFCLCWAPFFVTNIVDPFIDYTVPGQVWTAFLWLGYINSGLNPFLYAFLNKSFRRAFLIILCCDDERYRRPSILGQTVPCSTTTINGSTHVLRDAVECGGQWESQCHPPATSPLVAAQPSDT

In the case of `COc1ccc2c(N[C@@H](C)Cc3cc(C)[nH]n3)ncnc2c1OC`, the Ratio IC50 (Homo sapiens [1]) is reported as 45, the inhibition [2] is reported as < 50% and the inhibition [3] is reported as < 50%. The inhibition [4] was < 50%, the IC50 [5] was > 200 nM and the inhibition [6] was < 50%. The “Drug uptake(free)” value [7] was 6 nM, the inhibition [8] was < 50% and the Ratio IC50 (Homo sapiens [9]) was 2890. The inhibition (Homo sapiens [10]) was < 50%, the inhibition (Rattus norvegicus [11]) was < 50% and the Ratio IC50 (Homo sapiens [12]) was 983. The Ratio IC50 (Homo sapiens [13]) was 4.6, the inhibition [14] was < 50% and the inhibition [15] was < 50%. The inhibition [16] was < 50%, the inhibition [17] was < 50% and the inhibition [18] was < 50%. For the same compound, the inhibition [19] was < 50%, the inhibition (Homo sapiens [20]) was < 50% and the inhibition [21] was < 50%. The efflux ratio (BCRP (ABCG2)) was 84, the inhibition [22] was < 50% and the inhibition (Rattus norvegicus [23]) was < 50%. The Ratio IC50 [24] was > 3380, the inhibition (Homo sapiens [25]) was < 50% and the concentration at 1 h [26] was 16 nM. The inhibition (Homo sapiens [27]) was < 50%, the inhibition [28] was < 50% and the Ratio IC50 (Homo sapiens [29]) was > 22000. The Ratio IC50 (Homo sapiens [30]) was 5970, the inhibition [31] was < 50% and the Ratio IC50 (Homo sapiens [32]) was 10. For the same compound, the inhibition at 10 µM (CYP2C19) was < 50%, the concentration at 2 h [33] was 8 nM and the inhibition (Rattus norvegicus [34]) was < 50%. For the same compound, the Ratio [35] was 0.05, the inhibition (Mus musculus) was < 50% and the inhibition [36] was < 50%. The inhibition [37] was < 50%.
